This is an account of results in ChEMBL document CHEMBL1139376, “Synthesis and biological activity of human neuropeptide S analogues modified in position 5: identification of potent and pure neuropeptide S receptor antagonists” (J Med Chem, 2009).

For test [1], the target named is T1, Neuropeptide S receptor (Mus musculus) (UniProt Q8BZP8).
T1 sequence (whole entry): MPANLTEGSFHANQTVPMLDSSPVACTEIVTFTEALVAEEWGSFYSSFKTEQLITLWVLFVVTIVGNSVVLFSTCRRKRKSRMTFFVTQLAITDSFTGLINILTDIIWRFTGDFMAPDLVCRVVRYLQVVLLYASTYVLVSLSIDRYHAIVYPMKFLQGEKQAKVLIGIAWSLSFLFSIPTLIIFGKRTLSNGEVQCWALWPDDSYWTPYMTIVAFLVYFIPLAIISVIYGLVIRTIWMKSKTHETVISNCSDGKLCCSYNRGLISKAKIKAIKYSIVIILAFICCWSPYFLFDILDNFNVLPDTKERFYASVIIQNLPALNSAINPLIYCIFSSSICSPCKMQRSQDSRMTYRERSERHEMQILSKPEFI
The experiment in a line: Agonist activity at mouse NPSR expressed in HEK293 cells upto 10 uM by calcium mobilization assay. It is filed as functional, cell-based. The method in brief:
(§1)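 HEK293 cells stably expressing mouse NPSR were grown in DMEM with 10% FBS, 2 mM glutamine and hygromycin. They were plated on poly-D-lysine wells and, the next day, loaded for 30 min at 37 °C with 3 μM Fluo-4 AM, 2.5 mM probenecid and 0.01% pluronic acid. Fluorescence was read at about 22 °C in HBSS with 20 mM HEPES, probenecid and 500 μM Brilliant Black. The response was the peak fluorescence change as % of baseline, from at least 4 experiments run in duplicate.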
A general note: Calcium flux is commonly read through the fluorescence of an indicator in the cells.

For another test, the target named is T2, Neuropeptide S receptor (Mus musculus, UniProt Q8BZP8).
T2 sequence (Q8BZP8 whole entry): T1 sequence (whole entry)
Description: Agonist activity at mouse NPSR expressed in HEK293 cells by calcium mobilization assay. In kind it is functional, cell-based. The method in brief:
as §1

Test [2] deals with Mus musculus. The experiment in a line: Effect on locomotor activity in […] Swiss mouse assessed as immobility time at 1 nmol, icv befor 5 mins observed for 60 mins. In kind it is functional, organism-based. The gist of the method:
(§2)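 Male Swiss mice (2 months, 25–30 g) received peptide i.c.v. at 0.01–1 nmole in 2 μl into the left ventricle under light ether anaesthesia, 5 min before testing. Each mouse was used once, in the light phase, with no food during testing. Activity was tracked for 60 min in 40 × 40 cm cages. Video recorded distance and immobility time, and an infrared beam array counted rearings. There were 4 experiments with 4 mice/group.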

In test [3] the test system is Mus musculus. Description: Effect on locomotor activity in […] Swiss mouse assessed as number of rearings dosed at 1 nmol, icv befor 5 mins observed for 60 mins. In kind it is functional, organism-based. The gist of the method: as §2
Test [4] has as its system Mus musculus. Description: Effect on locomotor activity in […] Swiss mouse assessed as increase in cumulative distance traveled dosed at 1 nmol, icv before 5 mins observed for 60 mins. In kind it is functional, organism-based. The gist of the method:
as §2

In test [5] the test system is Mus musculus. The experiment in a line: Effect on locomotor activity in […] Swiss mouse assessed as increase in cumulative distance traveled dosed at 0.1 nmol, icv before 5 mins observed for 60 mins. It is filed as functional, organism-based. The gist of the method: as §2
In test [6] the test system is Mus musculus. Description: Effect on locomotor activity in […] Swiss mouse assessed as increase in number of rearings dosed at 0.1 nmol, icv before 5 mins observed for 60 mins. It is filed as functional, organism-based. The method in brief: as §2
Test [7] concerns Mus musculus. The experiment in a line: Effect on locomotor activity in […] Swiss mouse assessed as decrease in immobility time at 0.1 nmol, icv before 5 mins observed for 60 mins.
In test [8] the target is T1, Neuropeptide S receptor (Mus musculus). The experiment in a line: Agonist activity at mouse NPSR expressed in HEK293 cells by calcium mobilization assay relative to basal level. It is filed as functional, cell-based. The gist of the method: as §1

pEC50: −log10 of the molar value. Calls of active or inactive are those of the source. No cut-off for these calls is given here. Where a SMILES comes first, the peptide text is derived from it. [ ]: non-standard residue; d: D form. The star is where a group is joined. Bn = c1ccc(C*)cc1; Acm = CC(=O)NC*; tBu = CC(C)(C)*

For `CSCC[C@H](NC(=O)CNC(=O)[C@@H](NC(=O)CNC(=O)[C@@H](NC(=O)[C@@H](CSCNC(C)=O)NC(=O)[C@H](CC(N)=O)NC(=O)[C@H](CCCNC(=N)N)NC(=O)[C@H](Cc1ccccc1)NC(=O)[C@@H](N)CO)C(C)C)[C@@H](C)O)C(=O)N[C@@H](CCCCN)C(=O)N[C@@H](CCCCN)C(=O)N[C@H](C(=O)N[C@@H](CO)C(=O)N[C@@H](Cc1ccccc1)C(=O)N[C@@H](CCC(N)=O)C(=O)N[C@@H](CCCNC(=N)N)C(=O)N[C@@H](C)C(=O)N[C@@H](CCCCN)C(=O)N[C@@H](CO)C(=O)O)[C@@H](C)O` (H-SFRN[dC](Acm)VGTGMKKTSFQRAKS-OH), the outcome in [1] was inactive.

In the case of `CSCC[C@H](NC(=O)CNC(=O)[C@@H](NC(=O)CNC(=O)[C@@H](NC(=O)[C@@H](CSCc1ccccc1)NC(=O)[C@H](CC(N)=O)NC(=O)[C@H](CCCNC(=N)N)NC(=O)[C@H](Cc1ccccc1)NC(=O)[C@@H](N)CO)C(C)C)[C@@H](C)O)C(=O)N[C@@H](CCCCN)C(=O)N[C@@H](CCCCN)C(=O)N[C@H](C(=O)N[C@@H](CO)C(=O)N[C@@H](Cc1ccccc1)C(=O)N[C@@H](CCC(N)=O)C(=O)N[C@@H](CCCNC(=N)N)C(=O)N[C@@H](C)C(=O)N[C@@H](CCCCN)C(=O)N[C@@H](CO)C(=O)O)[C@@H](C)O` (H-SFRN[dC](Bn)VGTGMKKTSFQRAKS-OH), the outcome in test [1] was inactive.

On to `CSCC[C@H](NC(=O)CNC(=O)[C@@H](NC(=O)CNC(=O)[C@@H](NC(=O)[C@@H](CSC(C)(C)C)NC(=O)[C@H](CC(N)=O)NC(=O)[C@H](CCCNC(=N)N)NC(=O)[C@H](Cc1ccccc1)NC(=O)[C@@H](N)CO)C(C)C)[C@@H](C)O)C(=O)N[C@@H](CCCCN)C(=O)N[C@@H](CCCCN)C(=O)N[C@H](C(=O)N[C@@H](CO)C(=O)N[C@@H](Cc1ccccc1)C(=O)N[C@@H](CCC(N)=O)C(=O)N[C@@H](CCCNC(=N)N)C(=O)N[C@@H](C)C(=O)N[C@@H](CCCCN)C(=O)N[C@@H](CO)C(=O)O)[C@@H](C)O` (H-SFRN[dC](tBu)VGTGMKKTSFQRAKS-OH), for which the result in test [1] was inactive.

`CSCC[C@H](NC(=O)CNC(=O)[C@@H](NC(=O)CNC(=O)[C@@H](NC(=O)[C@@H](Cc1ccccc1)NC(=O)[C@H](CC(N)=O)NC(=O)[C@H](CCCNC(=N)N)NC(=O)[C@H](Cc1ccccc1)NC(=O)[C@@H](N)CO)C(C)C)[C@@H](C)O)C(=O)N[C@@H](CCCCN)C(=O)N[C@@H](CCCCN)C(=O)N[C@H](C(=O)N[C@@H](CO)C(=O)N[C@@H](Cc1ccccc1)C(=O)N[C@@H](CCC(N)=O)C(=O)N[C@@H](CCCNC(=N)N)C(=O)N[C@@H](C)C(=O)N[C@@H](CCCCN)C(=O)N[C@@H](CO)C(=O)O)[C@@H](C)O` (H-SFRN[dF]VGTGMKKTSFQRAKS-OH): the result in test [1] was inactive.

For orientation: pEC50 means −log10 of the EC50, conventionally taken in molar units. As to `CSCC[C@H](NC(=O)CNC(=O)[C@@H](NC(=O)CNC(=O)[C@@H](NC(=O)[C@@H](CC(C)C)NC(=O)[C@H](CC(N)=O)NC(=O)[C@H](CCCNC(=N)N)NC(=O)[C@H](Cc1ccccc1)NC(=O)[C@@H](N)CO)C(C)C)[C@@H](C)O)C(=O)N[C@@H](CCCCN)C(=O)N[C@@H](CCCCN)C(=O)N[C@H](C(=O)N[C@@H](CO)C(=O)N[C@@H](Cc1ccccc1)C(=O)N[C@@H](CCC(N)=O)C(=O)N[C@@H](CCCNC(=N)N)C(=O)N[C@@H](C)C(=O)N[C@@H](CCCCN)C(=O)N[C@@H](CO)C(=O)O)[C@@H](C)O` (H-SFRN[dL]VGTGMKKTSFQRAKS-OH), the pEC50 on Neuropeptide S receptor was 7.05.

Turning to `CSCC[C@H](NC(=O)CNC(=O)[C@@H](NC(=O)CNC(=O)[C@@H](NC(=O)[C@@H](CCSC)NC(=O)[C@H](CC(N)=O)NC(=O)[C@H](CCCNC(=N)N)NC(=O)[C@H](Cc1ccccc1)NC(=O)[C@@H](N)CO)C(C)C)[C@@H](C)O)C(=O)N[C@@H](CCCCN)C(=O)N[C@@H](CCCCN)C(=O)N[C@H](C(=O)N[C@@H](CO)C(=O)N[C@@H](Cc1ccccc1)C(=O)N[C@@H](CCC(N)=O)C(=O)N[C@@H](CCCNC(=N)N)C(=O)N[C@@H](C)C(=O)N[C@@H](CCCCN)C(=O)N[C@@H](CO)C(=O)O)[C@@H](C)O` (H-SFRN[dM]VGTGMKKTSFQRAKS-OH), the result in test [1] was inactive.

With `CSCC[C@H](NC(=O)CNC(=O)[C@@H](NC(=O)CNC(=O)[C@@H](NC(=O)[C@H](NC(=O)[C@H](CC(N)=O)NC(=O)[C@H](CCCNC(=N)N)NC(=O)[C@H](Cc1ccccc1)NC(=O)[C@@H](N)CO)C(C)C)C(C)C)[C@@H](C)O)C(=O)N[C@@H](CCCCN)C(=O)N[C@@H](CCCCN)C(=O)N[C@H](C(=O)N[C@@H](CO)C(=O)N[C@@H](Cc1ccccc1)C(=O)N[C@@H](CCC(N)=O)C(=O)N[C@@H](CCCNC(=N)N)C(=O)N[C@@H](C)C(=O)N[C@@H](CCCCN)C(=O)N[C@@H](CO)C(=O)O)[C@@H](C)O` (H-SFRN[dV]VGTGMKKTSFQRAKS-OH), the outcome in the test with Mus musculus [2], with Mus musculus [3] and in the test on Mus musculus [4] was Active. For the same compound, the outcome in test [1] was inactive.

For the compound `CSCC[C@H](NC(=O)CNC(=O)[C@@H](NC(=O)CNC(=O)[C@@H](NC(=O)[C@@H](Cc1c[nH]c2ccccc12)NC(=O)[C@H](CC(N)=O)NC(=O)[C@H](CCCNC(=N)N)NC(=O)[C@H](Cc1ccccc1)NC(=O)[C@@H](N)CO)C(C)C)[C@@H](C)O)C(=O)N[C@@H](CCCCN)C(=O)N[C@@H](CCCCN)C(=O)N[C@H](C(=O)N[C@@H](CO)C(=O)N[C@@H](Cc1ccccc1)C(=O)N[C@@H](CCC(N)=O)C(=O)N[C@@H](CCCNC(=N)N)C(=O)N[C@@H](C)C(=O)N[C@@H](CCCCN)C(=O)N[C@@H](CO)C(=O)O)[C@@H](C)O` (H-SFRN[dW]VGTGMKKTSFQRAKS-OH), the outcome in test [1] was inactive.

Turning to “H-SFRNGVGTGMKKTSFQRAKS-OH [NEUROPEPTIDE S]”, the pEC50 on Neuropeptide S receptor is 8.65. For the same compound, the result in the test on Mus musculus [5], in the test on Mus musculus [6] and in the test on Mus musculus [7] was Active.

As a reminder, the Emax is the maximal effect, on the per cent scale that the assay sets. Turning to H-SFRNWVGTGMKKTSFQRAKS-OH, the Emax in test [8] turned out to be 30%.
